Active and inactive are the calls of the source. The rule behind the calls is not given here.
Assays:
[1] = molecular target: T1, Lanosterol 14-alpha demethylase (Mus musculus, UniProt Q8K0C4); experiment: Inhibition of 14 alpha demethylase in Dhcr7-deficient mouse Neuro2a cells assessed as decrease in desmosterol levels at 1 uM by LC-MS/GC-MS analysis; assay type: cell-based
T1 sequence (Q8K0C4 whole entry): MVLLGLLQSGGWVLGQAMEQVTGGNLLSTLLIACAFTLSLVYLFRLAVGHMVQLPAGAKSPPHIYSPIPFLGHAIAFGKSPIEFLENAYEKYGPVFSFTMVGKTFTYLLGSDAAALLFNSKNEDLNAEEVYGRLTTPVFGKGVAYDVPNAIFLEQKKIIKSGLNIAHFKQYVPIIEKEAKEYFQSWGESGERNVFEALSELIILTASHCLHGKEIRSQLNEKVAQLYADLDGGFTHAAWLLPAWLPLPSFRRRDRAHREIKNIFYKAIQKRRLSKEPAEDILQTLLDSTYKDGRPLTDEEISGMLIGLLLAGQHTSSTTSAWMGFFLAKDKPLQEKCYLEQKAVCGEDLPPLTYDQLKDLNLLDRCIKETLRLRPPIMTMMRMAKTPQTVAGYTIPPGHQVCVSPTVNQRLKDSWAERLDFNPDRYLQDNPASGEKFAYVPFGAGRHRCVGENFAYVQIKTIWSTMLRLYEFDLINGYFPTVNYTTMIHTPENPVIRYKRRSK
In short: (§1)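 Dhcr7-deficient Neuro2a cells (13000/well, 0.5% FBS medium) on predeposited compound, 24 h at 37 °C. Hoechst-stained and imaged to count cells. Lysed in methanol containing isotope-labelled sterol standards, derivatized with PTAD 20 min at RT, then isocratic C18 UPLC-MS/SRM. Remaining extract silylated with BSTFA for GC-MS, quantified against d7-cholesterol. Follow-up runs in triplicate.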

[2] = Antiproliferative activity against Dhcr7-deficient mouse Neuro2a cells at 500 nM; assay type: cell-based; settings: n2a, 0.5 µM
In short: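 Dhcr7-deficient Neuro2a cells treated with compound; proliferation followed by Hoechst nuclear staining and automated microscope imaging with cell counts per well.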

[3] = molecular target: T1, Lanosterol 14-alpha demethylase; experiment: Inhibition of 14 alpha demethylase in Dhcr7-deficient mouse Neuro2a cells assessed as increase in cholesterol levels at 1 uM by LC-MS/GC-MS analysis; assay type: cell-based; in short: as §1
[4] = molecular target: T1, Lanosterol 14-alpha demethylase; experiment: Inhibition of 14 alpha demethylase in Dhcr7-deficient mouse Neuro2a cells assessed as decrease in 7-DHC levels at 1 uM by LC-MS/GC-MS analysis; assay type: cell-based; in short: as §1
[5] = molecular target: T1, Lanosterol 14-alpha demethylase; experiment: Inhibition of 14 alpha demethylase in Dhcr7-deficient mouse Neuro2a cells assessed as increase in lanosterol levels at 1 uM by LC-MS/GC-MS analysis; assay type: cell-based; in short: as §1
[6] = molecular target: T2, Delta(24)-sterol reductase (Mus musculus) (UniProt Q8VCH6); experiment: Inhibition of DR24 in Dhcr7-deficient mouse Neuro2a cells assessed as increase in desmosterol levels at 100 nM by LC-MS/GC-MS analysis; assay type: cell-based
T2 sequence (whole entry): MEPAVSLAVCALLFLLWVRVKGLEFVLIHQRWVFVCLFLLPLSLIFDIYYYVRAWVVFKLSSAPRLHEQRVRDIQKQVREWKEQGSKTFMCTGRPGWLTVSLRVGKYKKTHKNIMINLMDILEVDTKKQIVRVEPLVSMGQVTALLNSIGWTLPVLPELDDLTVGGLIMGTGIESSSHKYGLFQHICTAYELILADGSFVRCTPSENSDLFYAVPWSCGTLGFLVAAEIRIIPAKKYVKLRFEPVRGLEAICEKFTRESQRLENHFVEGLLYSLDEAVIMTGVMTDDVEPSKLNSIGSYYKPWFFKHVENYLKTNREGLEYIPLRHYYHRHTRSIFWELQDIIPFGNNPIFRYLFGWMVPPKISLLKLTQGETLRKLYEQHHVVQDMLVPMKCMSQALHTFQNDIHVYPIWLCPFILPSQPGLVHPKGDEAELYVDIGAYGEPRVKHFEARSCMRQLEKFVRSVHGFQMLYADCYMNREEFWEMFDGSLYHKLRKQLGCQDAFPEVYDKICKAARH
In short: (§2)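 Follow-up (verification) assay in 96-well plates, run as the 384-well screen, in triplicate, at varying compound concentrations. Cells counted by Hoechst imaging, washed with PBS, then lysed in MeOH with BHT/TPP and isotope standards (d7-Chol, d7-7-DHC, 13C3-Des, 13C3-Lan). Sterols derivatised with PTAD for 20 min at RT and quantified by C18 UPLC-MS (SRM). Remaining sample silylated with BSTFA and run on GC-MS, quantified against d7-Chol.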

[7] = molecular target: T2, Delta(24)-sterol reductase (Mus musculus); experiment: Inhibition of DR24 in Dhcr7-deficient mouse Neuro2a cells assessed as decrease in 7-DHC levels at 1 uM by LC-MS/GC-MS analysis; assay type: cell-based; in short: as §1
[8] = molecular target: T2, Delta(24)-sterol reductase (Mus musculus); experiment: Inhibition of DR24 in Dhcr7-deficient mouse Neuro2a cells assessed as increase in lanosterol levels at 100 nM by LC-MS/GC-MS analysis; assay type: cell-based; in short: as §2
N2a = experiment: Change in cholesterol level in Dhcr7-deficient mouse Neuro2a cells at 100 nM by LC-MS/GC-MS analysis; assay type: functional, cell-based; in short: as §2
[9] = molecular target: T3, 3-beta-hydroxysteroid-Delta(8),Delta(7)-isomerase (Mus musculus) (UniProt P70245); experiment: Inhibition of delta 8-7 isomerase in mouse Neuro2a cells assessed as decrease in 7-DHC levels at 1 uM by LC-MS/GC-MS analysis; assay type: cell-based
T3 sequence (whole entry): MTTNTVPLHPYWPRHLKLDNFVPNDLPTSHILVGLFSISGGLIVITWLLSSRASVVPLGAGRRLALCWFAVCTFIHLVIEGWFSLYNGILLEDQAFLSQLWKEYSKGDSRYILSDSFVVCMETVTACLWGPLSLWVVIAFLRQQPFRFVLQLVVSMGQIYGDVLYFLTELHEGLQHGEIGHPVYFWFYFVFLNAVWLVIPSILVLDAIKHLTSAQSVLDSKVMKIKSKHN
In short: (§3)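 Control Neuro2a cells (10000/well, 0.5% FBS) on compound, 24 h. Hoechst cell count, then methanol lysis with labelled standards (d7-7-DHC, 13C3-desmosterol, 13C3-lanosterol), PTAD derivatization 20 min at RT, UPLC-MS SRM. GC-MS of silylated extract for further sterols.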

[10] = molecular target: 3-beta-hydroxysteroid-Delta(8),Delta(7)-isomerase (Homo sapiens) (UniProt Q15125); experiment: Inhibition of delta 8-7 isomerase in human SLOS fibroblasts assessed as decrease in 7-DHC levels at 10 nM after 5 days by LC-MS/GC-MS analysis
In short: (§4)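 SLOS patient skin fibroblasts (passage 8–20) grown in 96-well plates in delipidated serum with compound for 5 days; three different SLOS lines. Sterols quantified by PTAD-derivatized UPLC-MS plus GC-MS; 7-DHC expressed as percentage of untreated cells.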

Fibroblast = experiment: Decrease in cholesterol levels in human SLOS fibroblasts at 10 nM after 5 days by LC-MS/GC-MS analysis; assay type: functional, cell-based; in short: as §4
[11] = molecular target: T3, 3-beta-hydroxysteroid-Delta(8),Delta(7)-isomerase (Mus musculus); experiment: Inhibition of delta 8-7 isomerase in Dhcr7-deficient mouse Neuro2a cells assessed as decrease in cholesterol levels at 1 uM by LC-MS/GC-MS analysis; assay type: cell-based; in short: as §2
[12] = molecular target: T3, 3-beta-hydroxysteroid-Delta(8),Delta(7)-isomerase (Mus musculus); experiment: Inhibition of delta 8-7 isomerase in Dhcr7-deficient mouse Neuro2a cells assessed as increase in zymostenol levels at 1 uM by LC-MS/GC-MS analysis; assay type: cell-based; in short: as §2
[13] = Cytotoxicity against human SLOS fibroblasts at 5 uM after 5 days by Cell Titer assay; assay type: cell-based; settings: fibroblast, 120 h
[14] = molecular target: T3, 3-beta-hydroxysteroid-Delta(8),Delta(7)-isomerase (Mus musculus); experiment: Inhibition of delta 8-7 isomerase in Dhcr7-deficient mouse Neuro2a cells assessed as decrease in 7-DHC levels at 1 uM by LC-MS/GC-MS analysis; assay type: cell-based; in short: as §1
[15] = molecular target: T4, Delta(24)-sterol reductase (Homo sapiens) (UniProt Q15392); experiment: Inhibition of DR24 in human SLOS fibroblasts assessed as decrease in 7-DHC levels at 10 nM after 5 days by LC-MS/GC-MS analysis; in short: as §4
T4 sequence (whole entry): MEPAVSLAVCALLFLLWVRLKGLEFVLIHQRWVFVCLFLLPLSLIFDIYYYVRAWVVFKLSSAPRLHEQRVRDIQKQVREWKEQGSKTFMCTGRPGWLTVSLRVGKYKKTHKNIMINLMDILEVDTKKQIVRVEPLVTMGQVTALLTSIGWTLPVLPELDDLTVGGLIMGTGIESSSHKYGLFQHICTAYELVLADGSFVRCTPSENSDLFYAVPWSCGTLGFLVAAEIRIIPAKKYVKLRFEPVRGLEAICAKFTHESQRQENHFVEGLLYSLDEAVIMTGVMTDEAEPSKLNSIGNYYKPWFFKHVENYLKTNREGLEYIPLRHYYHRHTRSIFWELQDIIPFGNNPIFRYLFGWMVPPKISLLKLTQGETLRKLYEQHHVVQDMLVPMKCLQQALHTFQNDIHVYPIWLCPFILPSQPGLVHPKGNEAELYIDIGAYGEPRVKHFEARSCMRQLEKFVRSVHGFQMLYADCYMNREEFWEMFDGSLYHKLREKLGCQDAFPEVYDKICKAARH

[16] = molecular target: T2, Delta(24)-sterol reductase (Mus musculus); experiment: Inhibition of DR24 in mouse Neuro2a cells assessed as decrease in 7-DHC levels at 1 uM by LC-MS/GC-MS analysis; assay type: cell-based; in short: as §3
[17] = molecular target: T3, 3-beta-hydroxysteroid-Delta(8),Delta(7)-isomerase (Mus musculus); experiment: Inhibition of delta 8-7 isomerase in Dhcr7-deficient mouse Neuro2a cells assessed as increase in zymosterol levels at 1 uM by LC-MS/GC-MS analysis; assay type: cell-based; in short: as §2
[18] = molecular target: T2, Delta(24)-sterol reductase (Mus musculus); experiment: Inhibition of C-24 reductase in Dhcr7-deficient mouse Neuro2a cells assessed as increase in desmosterol levels at 1 uM by LC-MS/GC-MS analysis; assay type: cell-based; in short: as §1
[19] = molecular target: T2, Delta(24)-sterol reductase (Mus musculus); experiment: Inhibition of C-24 reductase in Dhcr7-deficient mouse Neuro2a cells assessed as increase in zymosterol levels at 1 uM by LC-MS/GC-MS analysis; assay type: cell-based; in short: as §1
[20] = molecular target: T2, Delta(24)-sterol reductase (Mus musculus); experiment: Inhibition of Dhcr24 in Dhcr7-deficient mouse Neuro2a cells assessed as increase in 7-dehydrodesmosterol levels at 1 uM by LC-MS/GC-MS analysis; assay type: cell-based; in short: as §1

Sequence of 3-beta-hydroxysteroid-Delta(8),Delta(7)-isomerase (Homo sapiens) (Q15125 whole entry): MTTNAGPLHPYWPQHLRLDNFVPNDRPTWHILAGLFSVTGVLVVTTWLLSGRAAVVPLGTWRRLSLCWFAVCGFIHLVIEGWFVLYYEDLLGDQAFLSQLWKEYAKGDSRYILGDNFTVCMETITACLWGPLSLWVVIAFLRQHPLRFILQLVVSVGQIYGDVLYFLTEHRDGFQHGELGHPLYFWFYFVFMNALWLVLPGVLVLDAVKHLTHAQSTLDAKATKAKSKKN

Row | SMILES | inhibition [7] | Activity (decrease in 7-DHC levels) [9] | inhibition [10] | Activity (Fibroblast) | Activity [13] | inhibition [14] | inhibition [15] | Decrease in 7-DHC levels (active/inactive call) [16] | inhibition [18] | also measured
1 | Oc1c(Cl)cc(Cl)c2cccnc12 [CHLOROXINE] | – | – | – | – | – | – | – | – | – | inhibition (INH) [1]: Active; Activity [2]: Toxic; inhibition (INH) [3]: Active; inhibition (INH) [4]: Active; inhibition (INH) [5]: Active
2 | CCC(COC(=O)c1cc(OC)c(OC)c(OC)c1)(c1ccccc1)N(C)C (stereo not drawn) | Active | – | – | – | – | – | – | – | – | inhibition [6]: Active; inhibition [8]: Active; Activity (N2a): inactive
3 | CC/C(=C(\c1ccccc1)c1ccc(OCCN(C)C)cc1)c1ccccc1 [TAMOXIFEN] | Active | Active | Active | inactive | Toxic | Active | Active | Active | – | inhibition [11]: Active; inhibition [12]: Active; inhibition [17]: Active
4 | O=C(c1ccc(OCCN2CCCCC2)cc1)c1c(-c2ccc(O)cc2)sc2cc(O)ccc12 [RALOXIFENE] | Active | Active | Active | inactive | Toxic | Active | Active | Active | Active | inhibition [19]: Active
5 | COc1ccc2c(c1)OC(C)(C)[C@@H](c1ccccc1)[C@@H]2c1ccc(OCCN2CCCC2)cc1 [LEVORMELOXIFENE] | Active | – | Active | inactive | Toxic | Active | Active | – | Active | inhibition [20]: Active

From ChEMBL document CHEMBL3774374, “The Effect of Small Molecules on Sterol Homeostasis: Measuring 7-Dehydrocholesterol in Dhcr7-Deficient Neuro2a Cells and Human Fibroblasts” (J Med Chem, 2016)
